pIC50, pKd: −log10 of the molar value.
Key:
Plasminogen [1] = target: T1, Plasminogen (Homo sapiens, UniProt P00747); assay: Allosteric inhibition of full length human plasmin by using chromogenic substrate spectrozyme PL preincubated for 5 mins followed by substrate addition by spectrophotometric method
Method in brief: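 Inhibitor added from 0–20 mM aqueous stocks, or vehicle. After 5 min, Spectrozyme PL added (1 mM stock). Residual activity taken from initial rate of A405 rise. Logistic fit gives IC50, efficacy and Hill slope.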

Plasminogen [2] = target: T1, Plasminogen; assay: Binding affinity to human plasmin assessed as loss of intrinsic tryptophan fluorescence at 250 uM by spectrofluorometric method
Plasminogen [3] = target: T1, Plasminogen; assay: Binding affinity to human dansyl-EGR-chloromethylketone-plasmin complex assessed as loss of intrinsic tryptophan fluorescence by spectrofluorometric method
Coagulation factor XI = Coagulation factor XI (Homo sapiens, UniProt P03951); assay: Inhibition of human F11a by using chromogenic substrate S-2366 preincubated for 5 mins followed by substrate addition by spectrophotometric method
Method in brief: (§1)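 Tris-HCl pH 7.4 buffer (100 mM NaCl, 2.5 mM CaCl2, 0.1% PEG8000, 0.02% Tween80) at 37 °C; factor IXa buffer also held 33% ethylene glycol. Final enzyme: factor Xa 1.09 nM, XIa 0.75 nM, XIIa 10 nM, IXa 250 nM, trypsin 0.145 µg/mL, chymotrypsin […]. Inhibitor from 0–20 mM stock, 5 min preincubation, then substrate. Initial A405 rate, sigmoidal dose–response fit.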

Prothrombin = Prothrombin (Homo sapiens, UniProt P00734); assay: Inhibition of human thrombin by using chromogenic substrate spectrozyme TH preincubated for 5 mins followed by substrate addition by spectrophotometric method
Method in brief: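 Thrombin at 6 nM final, 25 °C, in 20 mM Tris-HCl pH 7.4 with 100 mM NaCl, 2.5 mM CaCl2, 0.1% PEG8000, 0.02% Tween80. Inhibitor (0–20 mM stock) or vehicle preincubated 5 min with enzyme. Spectrozyme TH added (1.0 mM stock). Residual activity read as initial rate of A405 increase and fitted to a sigmoidal dose–response curve.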

Coagulation factor X = Coagulation factor X (Homo sapiens, UniProt P00742); assay: Inhibition of human F10a by using chromogenic substrate spectrozyme F10a preincubated for 5 mins followed by substrate addition by spectrophotometric method; method in brief: as §1
Coagulation factor XII = target: T2, Coagulation factor XII (Homo sapiens, UniProt P00748); assay: Inhibition of human F12a by using chromogenic substrate spectrozyme F12a preincubated for 5 mins followed by substrate addition by spectrophotometric method
T2 sequence (P00748 whole entry): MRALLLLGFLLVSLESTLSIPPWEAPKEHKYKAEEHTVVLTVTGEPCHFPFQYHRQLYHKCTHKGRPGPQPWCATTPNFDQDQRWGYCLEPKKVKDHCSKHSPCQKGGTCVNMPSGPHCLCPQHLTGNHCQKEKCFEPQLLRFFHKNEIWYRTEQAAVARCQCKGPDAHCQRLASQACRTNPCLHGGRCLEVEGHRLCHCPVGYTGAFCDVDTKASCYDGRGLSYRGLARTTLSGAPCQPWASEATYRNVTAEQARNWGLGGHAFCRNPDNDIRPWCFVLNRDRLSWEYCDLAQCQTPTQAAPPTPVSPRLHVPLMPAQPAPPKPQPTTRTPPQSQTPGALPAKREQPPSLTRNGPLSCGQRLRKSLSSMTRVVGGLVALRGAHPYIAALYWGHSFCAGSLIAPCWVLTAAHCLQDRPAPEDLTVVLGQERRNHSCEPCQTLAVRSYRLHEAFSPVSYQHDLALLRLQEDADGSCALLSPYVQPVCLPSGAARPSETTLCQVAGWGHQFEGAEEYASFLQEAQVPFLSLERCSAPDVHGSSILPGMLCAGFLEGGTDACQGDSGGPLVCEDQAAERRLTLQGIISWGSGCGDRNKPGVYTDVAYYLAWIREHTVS

Coagulation factor IX = Coagulation factor IX (Homo sapiens, UniProt P00740); assay: Inhibition of human F9a by using chromogenic substrate spectrozyme F9a preincubated for 5 mins followed by substrate addition by spectrophotometric method
[4] = Inhibition of human chymotrypsin using chromogenic substrate spectrozyme Cty preincubated for 5 mins followed by substrate addition by spectrophotometric method; method in brief: as §1
[5] = Inhibition of human trypsin using chromogenic substrate SS-2222 preincubated for 5 mins followed by substrate addition by spectrophotometric method; method in brief: as §1

T1 sequence (P00747 97-580 limits assumed): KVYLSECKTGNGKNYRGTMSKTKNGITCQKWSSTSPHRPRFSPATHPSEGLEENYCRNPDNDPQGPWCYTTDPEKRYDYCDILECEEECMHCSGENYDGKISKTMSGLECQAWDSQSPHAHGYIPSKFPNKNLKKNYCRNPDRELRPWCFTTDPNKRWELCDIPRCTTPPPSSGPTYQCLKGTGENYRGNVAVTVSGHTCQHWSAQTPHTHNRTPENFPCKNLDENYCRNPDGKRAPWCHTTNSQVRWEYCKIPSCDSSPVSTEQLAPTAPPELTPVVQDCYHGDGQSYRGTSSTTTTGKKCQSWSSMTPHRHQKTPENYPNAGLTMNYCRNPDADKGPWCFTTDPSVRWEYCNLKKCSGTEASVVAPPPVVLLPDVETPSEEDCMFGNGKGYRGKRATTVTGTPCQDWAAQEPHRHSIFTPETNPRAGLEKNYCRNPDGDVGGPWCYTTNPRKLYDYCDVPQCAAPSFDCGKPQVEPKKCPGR
T1 sequence (P00747 581-810 limits assumed): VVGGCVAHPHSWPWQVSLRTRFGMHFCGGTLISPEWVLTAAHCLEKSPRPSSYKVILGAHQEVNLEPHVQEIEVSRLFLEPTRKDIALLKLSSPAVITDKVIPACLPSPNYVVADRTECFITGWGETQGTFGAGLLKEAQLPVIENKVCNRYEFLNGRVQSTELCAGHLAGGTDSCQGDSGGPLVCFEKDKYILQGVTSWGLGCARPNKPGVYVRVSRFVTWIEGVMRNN
Sequence of Coagulation factor XI (P03951 19-387 limits assumed): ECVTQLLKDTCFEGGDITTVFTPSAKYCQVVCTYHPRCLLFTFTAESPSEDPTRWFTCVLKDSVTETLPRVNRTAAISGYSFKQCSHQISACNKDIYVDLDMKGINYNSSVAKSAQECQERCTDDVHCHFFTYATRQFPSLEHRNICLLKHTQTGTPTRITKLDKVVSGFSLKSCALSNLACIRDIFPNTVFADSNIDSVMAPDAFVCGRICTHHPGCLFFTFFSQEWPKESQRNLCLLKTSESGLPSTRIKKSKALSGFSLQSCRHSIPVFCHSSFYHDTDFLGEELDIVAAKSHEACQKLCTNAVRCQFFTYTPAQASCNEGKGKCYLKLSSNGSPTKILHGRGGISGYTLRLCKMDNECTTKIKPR
Sequence of Coagulation factor XI (P03951 388-625 limits assumed): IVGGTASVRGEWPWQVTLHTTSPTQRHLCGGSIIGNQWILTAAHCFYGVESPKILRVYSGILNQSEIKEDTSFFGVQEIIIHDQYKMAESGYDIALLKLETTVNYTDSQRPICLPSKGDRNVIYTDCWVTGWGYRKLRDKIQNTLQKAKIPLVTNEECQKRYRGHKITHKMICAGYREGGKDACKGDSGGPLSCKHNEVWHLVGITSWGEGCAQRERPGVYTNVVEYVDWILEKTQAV
Sequence of Coagulation factor X (P00742 41-179 limits assumed): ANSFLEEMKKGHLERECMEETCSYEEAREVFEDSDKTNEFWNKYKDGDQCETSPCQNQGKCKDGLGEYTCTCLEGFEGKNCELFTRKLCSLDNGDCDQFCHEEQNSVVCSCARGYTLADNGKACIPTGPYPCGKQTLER
Sequence of Coagulation factor X (P00742 235-488 limits assumed): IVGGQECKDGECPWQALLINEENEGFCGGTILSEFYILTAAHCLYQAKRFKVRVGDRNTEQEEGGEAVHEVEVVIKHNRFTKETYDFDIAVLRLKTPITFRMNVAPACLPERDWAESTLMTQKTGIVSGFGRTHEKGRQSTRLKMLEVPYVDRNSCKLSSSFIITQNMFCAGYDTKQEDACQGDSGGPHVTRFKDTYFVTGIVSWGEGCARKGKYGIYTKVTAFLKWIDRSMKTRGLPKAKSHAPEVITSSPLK
Sequence of Coagulation factor IX (P00740 47-191 limits assumed): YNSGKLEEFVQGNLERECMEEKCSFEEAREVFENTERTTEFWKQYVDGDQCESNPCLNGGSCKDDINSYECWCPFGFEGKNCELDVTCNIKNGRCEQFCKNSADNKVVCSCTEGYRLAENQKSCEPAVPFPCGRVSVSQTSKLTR
Sequence of Coagulation factor IX (P00740 227-461 limits assumed): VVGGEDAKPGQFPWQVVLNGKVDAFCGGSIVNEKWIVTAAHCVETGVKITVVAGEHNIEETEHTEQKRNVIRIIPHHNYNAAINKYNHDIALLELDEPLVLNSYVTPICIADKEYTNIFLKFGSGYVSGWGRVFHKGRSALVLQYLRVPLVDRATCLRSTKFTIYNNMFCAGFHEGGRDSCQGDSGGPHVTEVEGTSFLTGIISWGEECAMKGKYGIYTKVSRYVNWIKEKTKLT

| pIC50 (Plasminogen [1]) | SMILES | other results |
| --- | --- | --- |
| 4.38 | O=c1cc(-c2ccc(OS(=O)(=O)O)cc2)oc2cc(OS(=O)(=O)O)cc(OCc3cccc(COc4cc(OS(=O)(=O)O)cc5oc(-c6ccc(OS(=O)(=O)O)cc6)cc(=O)c45)n3)c12 | – |
| 4.85 | O=c1cc(-c2ccc(OS(=O)(=O)O)cc2)oc2cc(OS(=O)(=O)O)cc(OCc3ccc(COc4cc(OS(=O)(=O)O)cc5oc(-c6ccc(OS(=O)(=O)O)c(OS(=O)(=O)O)c6)c(OS(=O)(=O)O)c(=O)c45)cc3)c12 | – |
| 5.19 | Cc1cc(COc2cc(OS(=O)(=O)O)cc3oc(-c4ccc(OS(=O)(=O)O)c(OS(=O)(=O)O)c4)c(OS(=O)(=O)O)c(=O)c23)c(C)cc1COc1cc(OS(=O)(=O)O)cc2oc(-c3ccc(OS(=O)(=O)O)c(OS(=O)(=O)O)c3)c(OS(=O)(=O)O)c(=O)c12 | pKd (Plasminogen [2]): 6.00 |
| 4.14 | O=c1c(OS(=O)(=O)O)c(-c2ccc(OS(=O)(=O)O)c(OS(=O)(=O)O)c2)oc2cc(OS(=O)(=O)O)cc(OCc3cccc(COc4cc(OS(=O)(=O)O)cc5oc(-c6ccc(OS(=O)(=O)O)c(OS(=O)(=O)O)c6)c(OS(=O)(=O)O)c(=O)c45)c3)c12 | – |
| 4.43 | O=c1c(OS(=O)(=O)O)c(-c2ccc(OS(=O)(=O)O)c(OS(=O)(=O)O)c2)oc2cc(OS(=O)(=O)O)cc(OCc3ccc(-c4ccc(COc5cc(OS(=O)(=O)O)cc6oc(-c7ccc(OS(=O)(=O)O)c(OS(=O)(=O)O)c7)c(OS(=O)(=O)O)c(=O)c56)cc4)cc3)c12 | – |
| 4.15 | O=c1cc(-c2ccc(OS(=O)(=O)O)cc2)oc2cc(OS(=O)(=O)O)cc(OCCOc3cc(OS(=O)(=O)O)cc4oc(-c5ccc(OS(=O)(=O)O)cc5)cc(=O)c34)c12 | – |
| 4.47 | O=c1cc(-c2ccc(OS(=O)(=O)O)cc2)oc2cc(OS(=O)(=O)O)cc(OCc3cccc(COc4cc(OS(=O)(=O)O)cc5oc(-c6ccc(OS(=O)(=O)O)cc6)cc(=O)c45)c3)c12 | – |
| 3.55 | O=c1cc(-c2ccc(OS(=O)(=O)O)cc2)oc2cc(OS(=O)(=O)O)cc(OCCCCOc3cc(OS(=O)(=O)O)cc4oc(-c5ccc(OS(=O)(=O)O)cc5)cc(=O)c34)c12 | – |
| 4.33 | O=c1cc(-c2ccc(OS(=O)(=O)O)cc2)oc2cc(OS(=O)(=O)O)cc(OCc3ccc(-c4ccc(COc5cc(OS(=O)(=O)O)cc6oc(-c7ccc(OS(=O)(=O)O)cc7)cc(=O)c56)cc4)cc3)c12 | – |
| 3.64 | O=c1c(OS(=O)(=O)O)c(-c2ccc(OS(=O)(=O)O)c(OS(=O)(=O)O)c2)oc2cc(OS(=O)(=O)O)cc(OCc3cccc(COc4cc(OS(=O)(=O)O)cc5oc(-c6ccc(OS(=O)(=O)O)c(OS(=O)(=O)O)c6)c(OS(=O)(=O)O)c(=O)c45)n3)c12 | – |
| 4.70 | Cc1cc(COc2cc(OS(=O)(=O)O)cc3oc(-c4ccc(OS(=O)(=O)O)cc4)cc(=O)c23)c(C)cc1COc1cc(OS(=O)(=O)O)cc2oc(-c3ccc(OS(=O)(=O)O)cc3)cc(=O)c12 | pKd (Plasminogen [3]): 5.27; pKd (Plasminogen [2]): 5.72 |
| 3.94 | O=c1c(O)c(-c2ccc(O)c(O)c2)oc2cc(O)cc(OCc3ccc(COc4cc(O)cc5oc(-c6ccc(O)c(O)c6)c(O)c(=O)c45)cc3)c12 | pIC50 (Coagulation factor XI): 3.68; pIC50 (Prothrombin): 3.57; pIC50 (Coagulation factor X): 3.67 |
| 4.47 | O=c1cc(-c2ccc(OS(=O)(=O)O)cc2)oc2cc(OS(=O)(=O)O)cc(OCc3ccc(COc4cc(OS(=O)(=O)O)cc5oc(-c6ccc(OS(=O)(=O)O)cc6)cc(=O)c45)cc3)c12 | – |
| 3.92 | O=c1cc(-c2ccc(OS(=O)(=O)O)cc2)oc2cc(OS(=O)(=O)O)cc(OC/C=C/COc3cc(OS(=O)(=O)O)cc4oc(-c5ccc(OS(=O)(=O)O)cc5)cc(=O)c34)c12 | pKd (Plasminogen [2]): 5.44 |
| < 3.00 | O=c1cc(-c2ccc(OS(=O)(=O)O)cc2)oc2cc(OS(=O)(=O)O)cc(OCCCOc3cc(OS(=O)(=O)O)cc4oc(-c5ccc(OS(=O)(=O)O)cc5)cc(=O)c34)c12 | – |
| – | O=c1c(OS(=O)(=O)O)c(-c2ccc(OS(=O)(=O)O)c(OS(=O)(=O)O)c2)oc2cc(OS(=O)(=O)O)cc(OCc3ccc(COc4cc(OS(=O)(=O)O)cc5oc(-c6ccc(OS(=O)(=O)O)c(OS(=O)(=O)O)c6)c(OS(=O)(=O)O)c(=O)c45)cc3)c12 | pIC50 (Coagulation factor XII): < 3.00; pIC50 (Coagulation factor IX): < 2.70; pIC50 [4]: 3.71; pIC50 [5]: < 3.36; pIC50 (Coagulation factor XI): 3.74; pIC50 (Prothrombin): 3.81; pIC50 (Coagulation factor X): 3.30 |

From ChEMBL document CHEMBL4043061, “Potent, Selective, Allosteric Inhibition of Human Plasmin by Sulfated Non-Saccharide Glycosaminoglycan Mimetics” (J Med Chem, 2017)
